# Source: ChEMBL document CHEMBL6134769, “Discovery of N-substituted-2-oxoindolin benzoylhydrazines as c-MET/SMO modulators in EGFRi-resistant non-small cell lung cancer” (RSC Med Chem, 2025)
# The source made the active and inactive calls. The rule behind the calls is not given here.
# Columns and labels:
# [1] = biological target: Vascular endothelial growth factor receptor 2 (Homo sapiens) (UniProt P35968); experiment: Inhibition of human N-terminal GST-fused KDR cytoplasmic domain (790 to 1356 (end)residues) expressed in baculovirus expression system at 20 uM measured after 1 hr in presence of peptide substrate and ATP by off-chip mobility shift assay relative to control
# How it was run: (§1)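 Off-chip mobility shift assay. Product and substrate peptides were separated; activity was taken as P/(P+S). Complete reaction was set as 0% inhibition and enzyme-free background as 100%. Run in triplicate, mean ± SD.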
# [2] = biological target: T1, Ephrin type-B receptor 4 (Homo sapiens) (UniProt P54760); experiment: Inhibition of human N-terminal GST-fused EPHB4 cytoplasmic domain (577 to 987 (end)residues) expressed in baculovirus expression system at 20 uM measured after 1 hr in presence of peptide substrate and ATP by off-chip mobility shift assay relative to control; how it was run: as §1
# T1 sequence (whole entry): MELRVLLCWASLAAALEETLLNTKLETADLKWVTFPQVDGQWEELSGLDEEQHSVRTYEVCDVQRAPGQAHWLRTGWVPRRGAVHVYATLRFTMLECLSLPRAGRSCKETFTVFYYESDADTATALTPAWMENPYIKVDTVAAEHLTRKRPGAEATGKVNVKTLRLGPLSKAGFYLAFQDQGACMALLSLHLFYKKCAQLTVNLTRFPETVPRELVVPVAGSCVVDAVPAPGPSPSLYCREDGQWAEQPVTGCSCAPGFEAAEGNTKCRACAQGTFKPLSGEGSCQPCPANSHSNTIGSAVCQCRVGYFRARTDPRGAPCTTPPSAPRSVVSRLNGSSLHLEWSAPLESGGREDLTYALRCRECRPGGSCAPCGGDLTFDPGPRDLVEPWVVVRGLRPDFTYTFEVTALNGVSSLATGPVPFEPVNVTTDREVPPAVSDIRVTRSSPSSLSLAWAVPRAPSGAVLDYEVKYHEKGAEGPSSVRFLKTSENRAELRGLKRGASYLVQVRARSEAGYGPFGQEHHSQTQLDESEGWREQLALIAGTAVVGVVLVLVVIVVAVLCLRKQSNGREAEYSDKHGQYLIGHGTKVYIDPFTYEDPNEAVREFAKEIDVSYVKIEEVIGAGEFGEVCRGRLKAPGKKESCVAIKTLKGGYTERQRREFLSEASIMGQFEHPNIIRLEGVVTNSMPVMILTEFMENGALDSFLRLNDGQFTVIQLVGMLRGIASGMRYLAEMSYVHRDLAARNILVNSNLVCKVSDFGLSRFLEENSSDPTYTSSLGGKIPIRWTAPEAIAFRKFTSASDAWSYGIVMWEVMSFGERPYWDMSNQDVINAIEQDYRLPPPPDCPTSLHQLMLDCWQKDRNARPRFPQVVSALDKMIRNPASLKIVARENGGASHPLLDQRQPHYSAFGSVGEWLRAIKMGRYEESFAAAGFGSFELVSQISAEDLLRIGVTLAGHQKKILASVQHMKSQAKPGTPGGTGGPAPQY
# Protein smoothened = Protein smoothened (Homo sapiens, UniProt Q99835); experiment: Inhibition of SMO in human HCC827 Gefitinib-resistant (GR) cells assessed as reduction in GLI1 expression at antiproliferative IC50 measured after 72 hrs by Western blot analysis; assay type: functional, cell-based; conditions: HCC827 Gefitinib-resistant (GR) cell
# [3] = biological target: T2, Tyrosine-protein kinase receptor TYRO3 (Homo sapiens) (UniProt Q06418); experiment: Inhibition of human N-terminal GST-fused TYRO3 cytoplasmic domain (453 to 890 (end)residues) expressed in baculovirus expression system at 20 uM measured after 1 hr in presence of peptide substrate and ATP by off-chip mobility shift assay relative to control; how it was run: as §1
# T2 sequence (whole entry): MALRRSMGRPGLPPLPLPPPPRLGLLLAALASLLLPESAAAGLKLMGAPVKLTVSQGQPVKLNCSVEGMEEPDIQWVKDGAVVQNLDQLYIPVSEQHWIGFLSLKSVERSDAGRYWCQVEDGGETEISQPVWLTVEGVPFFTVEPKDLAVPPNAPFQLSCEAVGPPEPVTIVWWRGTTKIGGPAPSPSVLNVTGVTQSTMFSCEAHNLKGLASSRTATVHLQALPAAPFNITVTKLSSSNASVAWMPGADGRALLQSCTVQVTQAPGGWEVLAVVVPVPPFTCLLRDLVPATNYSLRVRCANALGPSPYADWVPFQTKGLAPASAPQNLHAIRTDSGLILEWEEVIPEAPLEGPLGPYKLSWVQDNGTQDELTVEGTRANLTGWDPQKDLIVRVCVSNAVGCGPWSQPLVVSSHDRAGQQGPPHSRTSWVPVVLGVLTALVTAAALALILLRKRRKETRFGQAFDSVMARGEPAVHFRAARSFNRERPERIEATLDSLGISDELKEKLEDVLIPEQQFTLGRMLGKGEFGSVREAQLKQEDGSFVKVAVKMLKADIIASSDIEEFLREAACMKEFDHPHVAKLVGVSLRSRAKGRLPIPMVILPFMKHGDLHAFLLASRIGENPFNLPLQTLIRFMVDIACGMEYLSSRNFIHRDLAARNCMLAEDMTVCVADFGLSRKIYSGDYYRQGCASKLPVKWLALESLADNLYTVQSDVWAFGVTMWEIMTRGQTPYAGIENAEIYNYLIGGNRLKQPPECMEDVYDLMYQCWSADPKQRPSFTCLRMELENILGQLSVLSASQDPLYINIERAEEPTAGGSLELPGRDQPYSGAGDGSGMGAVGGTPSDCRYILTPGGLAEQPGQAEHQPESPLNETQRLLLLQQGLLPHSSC
# [4] = biological target: Tyrosine-protein kinase CSK (Homo sapiens) (UniProt P41240); experiment: Inhibition of human full-length N-terminal GST-fused CSK (1 to 450 (end)residues) expressed in baculovirus expression system at 20 uM measured after 1 hr in presence of peptide substrate and ATP by off-chip mobility shift assay relative to control; how it was run: as §1
# [5] = biological target: Receptor-type tyrosine-protein kinase FLT3 (Homo sapiens) (UniProt P36888); experiment: Inhibition of human N-terminal GST-fused FLT3 cytoplasmic domain (564 to 993 (end)residues) expressed in baculovirus expression system at 20 uM measured after 1 hr in presence of peptide substrate and ATP by off-chip mobility shift assay relative to control; how it was run: as §1
# [6] = biological target: Platelet-derived growth factor receptor alpha (Homo sapiens) (UniProt P16234); experiment: Inhibition of human N-terminal GST-fused PDGFRalpha cytoplasmic domain (550 to 1089 (end)residues) expressed in baculovirus expression system at 20 uM measured after 1 hr in presence of peptide substrate and ATP by off-chip mobility shift assay relative to control; how it was run: as §1
# [7] = biological target: Epidermal growth factor receptor (Homo sapiens) (UniProt P00533); experiment: Inhibition of human N-terminal GST-fused EGFR cytoplasmic domain (669 to 1210 (end)residues) expressed in baculovirus expression system at 20 uM measured after 1 hr in presence of peptide substrate and ATP by off-chip mobility shift assay relative to control; how it was run: as §1
# [8] = Inhibition of human full-length N-terminal GST-fused SRC (1 to 536 (end)residues) expressed in baculovirus expression system at 20 uM measured after 1 hr in presence of peptide substrate and ATP by off-chip mobility shift assay relative to control; how it was run: as §1
# Chain of Epidermal growth factor receptor (Homo sapiens) (P00533 whole entry, the tested form may be a part): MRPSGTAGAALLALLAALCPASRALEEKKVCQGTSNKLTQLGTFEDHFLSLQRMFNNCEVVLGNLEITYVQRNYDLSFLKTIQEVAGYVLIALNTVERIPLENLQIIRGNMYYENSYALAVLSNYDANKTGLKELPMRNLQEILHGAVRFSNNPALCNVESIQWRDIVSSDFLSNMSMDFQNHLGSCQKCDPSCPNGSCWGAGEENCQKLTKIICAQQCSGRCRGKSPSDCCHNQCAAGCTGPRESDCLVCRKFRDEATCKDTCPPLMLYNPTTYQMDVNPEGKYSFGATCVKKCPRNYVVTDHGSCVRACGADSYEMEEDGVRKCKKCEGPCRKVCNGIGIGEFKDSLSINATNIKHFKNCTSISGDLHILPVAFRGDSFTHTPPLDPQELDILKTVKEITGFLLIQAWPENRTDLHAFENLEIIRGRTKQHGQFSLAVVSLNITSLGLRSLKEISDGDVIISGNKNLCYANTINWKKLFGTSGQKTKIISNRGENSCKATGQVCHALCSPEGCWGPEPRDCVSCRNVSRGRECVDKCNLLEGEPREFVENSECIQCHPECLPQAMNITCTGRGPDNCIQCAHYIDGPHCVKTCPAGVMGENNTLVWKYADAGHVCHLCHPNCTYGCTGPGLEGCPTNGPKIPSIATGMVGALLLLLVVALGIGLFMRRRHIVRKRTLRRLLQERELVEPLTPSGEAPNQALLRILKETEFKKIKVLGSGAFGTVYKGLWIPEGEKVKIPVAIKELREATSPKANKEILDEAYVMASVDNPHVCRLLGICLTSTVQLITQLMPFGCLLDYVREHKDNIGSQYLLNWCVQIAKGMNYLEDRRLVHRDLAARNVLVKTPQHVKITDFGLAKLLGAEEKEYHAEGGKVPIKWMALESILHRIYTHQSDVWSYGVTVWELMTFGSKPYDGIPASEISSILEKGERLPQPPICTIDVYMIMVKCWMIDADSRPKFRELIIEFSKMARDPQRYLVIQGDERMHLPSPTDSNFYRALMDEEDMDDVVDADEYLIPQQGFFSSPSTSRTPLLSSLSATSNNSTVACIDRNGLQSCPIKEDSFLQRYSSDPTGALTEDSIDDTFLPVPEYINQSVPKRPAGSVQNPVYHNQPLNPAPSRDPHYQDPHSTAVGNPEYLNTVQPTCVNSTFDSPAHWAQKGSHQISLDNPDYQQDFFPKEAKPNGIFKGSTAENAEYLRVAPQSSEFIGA
# Chain of Vascular endothelial growth factor receptor 2 (Homo sapiens) (P35968 whole entry, the tested form may be a part): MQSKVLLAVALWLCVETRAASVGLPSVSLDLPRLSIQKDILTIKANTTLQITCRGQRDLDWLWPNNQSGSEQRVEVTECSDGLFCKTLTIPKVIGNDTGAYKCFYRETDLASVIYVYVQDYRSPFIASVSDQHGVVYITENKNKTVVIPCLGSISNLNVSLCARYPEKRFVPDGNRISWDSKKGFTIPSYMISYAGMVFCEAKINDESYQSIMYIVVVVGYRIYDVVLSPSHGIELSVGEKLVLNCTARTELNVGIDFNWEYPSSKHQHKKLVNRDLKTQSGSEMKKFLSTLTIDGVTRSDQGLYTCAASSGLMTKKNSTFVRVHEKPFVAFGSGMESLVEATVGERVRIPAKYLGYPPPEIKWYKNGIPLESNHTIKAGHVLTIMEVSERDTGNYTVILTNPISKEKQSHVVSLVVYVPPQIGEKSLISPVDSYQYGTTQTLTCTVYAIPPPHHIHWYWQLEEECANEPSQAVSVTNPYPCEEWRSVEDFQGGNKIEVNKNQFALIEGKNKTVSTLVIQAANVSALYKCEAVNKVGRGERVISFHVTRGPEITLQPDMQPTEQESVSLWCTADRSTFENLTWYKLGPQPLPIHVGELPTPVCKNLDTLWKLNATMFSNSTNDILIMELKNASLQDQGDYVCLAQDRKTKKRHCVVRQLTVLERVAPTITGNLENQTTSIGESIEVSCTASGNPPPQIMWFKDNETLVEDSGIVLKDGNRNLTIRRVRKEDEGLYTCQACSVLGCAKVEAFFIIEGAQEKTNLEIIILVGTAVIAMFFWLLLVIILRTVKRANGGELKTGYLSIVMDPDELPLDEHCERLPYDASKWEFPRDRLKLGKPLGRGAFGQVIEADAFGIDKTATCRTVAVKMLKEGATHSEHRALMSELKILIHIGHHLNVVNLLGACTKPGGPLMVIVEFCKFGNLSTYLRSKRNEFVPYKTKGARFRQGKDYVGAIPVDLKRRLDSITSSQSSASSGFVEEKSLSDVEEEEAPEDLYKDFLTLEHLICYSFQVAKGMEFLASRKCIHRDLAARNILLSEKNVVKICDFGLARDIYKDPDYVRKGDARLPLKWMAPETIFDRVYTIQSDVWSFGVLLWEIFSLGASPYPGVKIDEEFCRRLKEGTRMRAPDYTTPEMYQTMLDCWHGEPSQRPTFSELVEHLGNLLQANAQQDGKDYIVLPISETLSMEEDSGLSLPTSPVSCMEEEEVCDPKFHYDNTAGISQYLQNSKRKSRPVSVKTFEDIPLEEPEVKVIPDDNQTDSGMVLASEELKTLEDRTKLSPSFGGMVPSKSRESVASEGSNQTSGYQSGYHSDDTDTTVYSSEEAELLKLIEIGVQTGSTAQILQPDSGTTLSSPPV
# Chain of Tyrosine-protein kinase CSK (Homo sapiens) (P41240 2-450 limits assumed): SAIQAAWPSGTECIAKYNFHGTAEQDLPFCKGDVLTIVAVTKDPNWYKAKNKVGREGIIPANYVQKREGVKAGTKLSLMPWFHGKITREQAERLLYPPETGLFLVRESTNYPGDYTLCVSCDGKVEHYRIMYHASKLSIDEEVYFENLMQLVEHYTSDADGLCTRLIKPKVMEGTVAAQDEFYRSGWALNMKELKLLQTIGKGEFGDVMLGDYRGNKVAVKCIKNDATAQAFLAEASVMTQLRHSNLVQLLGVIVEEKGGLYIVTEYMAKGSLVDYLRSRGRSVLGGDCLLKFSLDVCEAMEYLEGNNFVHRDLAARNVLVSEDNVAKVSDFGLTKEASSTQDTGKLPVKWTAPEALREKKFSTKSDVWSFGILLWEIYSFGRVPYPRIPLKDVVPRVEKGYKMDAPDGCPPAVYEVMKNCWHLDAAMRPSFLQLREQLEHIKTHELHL
# Chain of Receptor-type tyrosine-protein kinase FLT3 (Homo sapiens) (P36888 whole entry, the tested form may be a part): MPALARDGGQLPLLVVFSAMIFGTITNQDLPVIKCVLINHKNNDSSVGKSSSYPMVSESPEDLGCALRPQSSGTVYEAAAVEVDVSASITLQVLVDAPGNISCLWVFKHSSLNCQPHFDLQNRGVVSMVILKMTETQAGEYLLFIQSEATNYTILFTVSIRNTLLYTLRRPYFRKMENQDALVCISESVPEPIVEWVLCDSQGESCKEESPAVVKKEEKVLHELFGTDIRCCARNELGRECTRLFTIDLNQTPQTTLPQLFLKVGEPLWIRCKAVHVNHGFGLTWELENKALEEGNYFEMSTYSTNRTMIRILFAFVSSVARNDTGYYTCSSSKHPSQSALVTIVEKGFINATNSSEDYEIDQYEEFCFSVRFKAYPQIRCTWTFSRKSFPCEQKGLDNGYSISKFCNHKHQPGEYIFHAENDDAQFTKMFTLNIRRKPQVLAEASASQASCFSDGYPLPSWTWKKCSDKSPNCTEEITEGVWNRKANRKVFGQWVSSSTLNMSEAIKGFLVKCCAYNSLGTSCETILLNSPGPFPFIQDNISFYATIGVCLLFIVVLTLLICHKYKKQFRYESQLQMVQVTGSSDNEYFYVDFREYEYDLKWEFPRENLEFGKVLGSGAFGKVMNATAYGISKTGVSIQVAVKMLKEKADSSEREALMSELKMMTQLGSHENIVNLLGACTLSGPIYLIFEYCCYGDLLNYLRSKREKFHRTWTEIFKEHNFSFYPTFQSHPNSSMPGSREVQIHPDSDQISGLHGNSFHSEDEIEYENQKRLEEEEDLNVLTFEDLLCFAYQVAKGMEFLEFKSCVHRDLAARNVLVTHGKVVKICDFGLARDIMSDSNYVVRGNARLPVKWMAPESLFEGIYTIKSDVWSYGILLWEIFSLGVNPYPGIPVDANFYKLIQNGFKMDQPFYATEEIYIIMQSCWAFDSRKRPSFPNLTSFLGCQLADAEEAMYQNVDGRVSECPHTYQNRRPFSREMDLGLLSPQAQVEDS
# Chain of Platelet-derived growth factor receptor alpha (Homo sapiens) (P16234 whole entry, the tested form may be a part): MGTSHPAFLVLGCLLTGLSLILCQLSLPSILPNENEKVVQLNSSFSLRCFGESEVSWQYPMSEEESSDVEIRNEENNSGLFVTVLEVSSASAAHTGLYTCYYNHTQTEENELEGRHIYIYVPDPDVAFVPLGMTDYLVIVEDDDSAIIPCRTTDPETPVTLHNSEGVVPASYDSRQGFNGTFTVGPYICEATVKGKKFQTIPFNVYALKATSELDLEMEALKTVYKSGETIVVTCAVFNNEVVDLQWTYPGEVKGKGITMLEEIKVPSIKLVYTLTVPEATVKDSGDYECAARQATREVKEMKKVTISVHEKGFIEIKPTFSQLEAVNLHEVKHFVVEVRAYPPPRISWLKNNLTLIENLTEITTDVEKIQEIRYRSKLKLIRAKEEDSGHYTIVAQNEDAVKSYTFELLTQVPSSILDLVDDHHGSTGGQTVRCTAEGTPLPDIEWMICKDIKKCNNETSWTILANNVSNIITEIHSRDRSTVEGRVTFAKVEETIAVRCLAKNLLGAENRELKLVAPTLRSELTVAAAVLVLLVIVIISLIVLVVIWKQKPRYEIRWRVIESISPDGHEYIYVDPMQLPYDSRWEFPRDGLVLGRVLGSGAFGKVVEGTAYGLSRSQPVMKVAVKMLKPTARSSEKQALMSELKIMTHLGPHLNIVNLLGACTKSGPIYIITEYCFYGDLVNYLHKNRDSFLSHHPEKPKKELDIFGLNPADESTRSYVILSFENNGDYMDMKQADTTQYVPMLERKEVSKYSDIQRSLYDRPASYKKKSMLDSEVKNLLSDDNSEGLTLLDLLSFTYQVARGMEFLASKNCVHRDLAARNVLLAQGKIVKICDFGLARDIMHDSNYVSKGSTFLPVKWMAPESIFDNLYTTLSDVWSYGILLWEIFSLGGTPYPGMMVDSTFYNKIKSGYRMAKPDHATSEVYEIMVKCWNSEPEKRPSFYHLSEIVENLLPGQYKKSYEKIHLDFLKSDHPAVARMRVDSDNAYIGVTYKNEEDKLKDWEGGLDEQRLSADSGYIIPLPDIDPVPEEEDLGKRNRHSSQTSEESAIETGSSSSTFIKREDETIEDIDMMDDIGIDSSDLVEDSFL
inhibition [1],inhibition [2],GLI1 expression reduction (qualitative) (Protein smoothened),inhibition [3],inhibition [4],inhibition [5],inhibition [6],inhibition [7],inhibition [8],Compound
81.4%,93.3%,Active,48.5%,93.5%,89.7%,76.2%,85.2%,49.3%,Cc1ccc(NC(=O)CN2C(=O)/C(=N\NC(=O)c3cc(Br)ccc3O)c3ccccc32)cc1
63.5%,62.5%,Active,39.3%,86.1%,72.6%,56.7%,70.9%,56.5%,Cc1ccc(NC(=O)CN2C(=O)/C(=N\NC(=O)c3cc(Br)ccc3O)c3ccc(Br)cc32)cc1
61.2%,70.8%,Active,46.4%,82.9%,55.8%,63.3%,69.3%,50.7%,O=C(CN1C(=O)/C(=N\NC(=O)c2cc(Br)ccc2O)c2c(Br)cccc21)Nc1ccc([N+](=O)[O-])cc1
66.6%,63%,Active,51.3%,82.1%,71.9%,56.5%,72.9%,64.3%,Cc1ccc(NC(=O)CN2C(=O)/C(=N\NC(=O)c3cc(Br)ccc3O)c3ccc(Cl)cc32)cc1
